MrgX1 ag – agonists of human MrgX1 receptor, primary screen, HEK293 cells, Fluo-4 calcium flux. Fluo-4 calcium fluorescence, agonist mode; active compounds read high. AID 588627, 2011. hit rate 0.44% among 310,000. Mas-related G-protein coupled receptor member X1 (Homo sapiens), Q96LB2. B-score at 10 µM;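 active means calcium response B-score plate-corrected fluorescence ratio at least 3 library SD, with starting fluorescence B-score inside 5 SD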
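Test system: HEK293 cells stably expressing human MrgX1 receptor; amount: 15,000 cells per well; doses: compound delivered in addition one of three; times: overnight plating before 1 h dye loading; detection: Fluo-4 NW calcium-flux fluorescence, kinetic read; read-out basis: B-scored fluorescence response ratio; controls: positive and negative controls per plate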
PHOSPHO1 inh – PubChem AID 1565 | Phosphoethanolamine/phosphocholine phosphatase (Homo sapiens), Q8TCT1 | recombinant PHOSPHO1, absorbance phosphatase assay | inhibition, % at 13.3 µM | hit rate 1.1% among 290,000; in the data active means inhibition above about 60%
Target sequence (Q8TCT1 whole entry, looked up): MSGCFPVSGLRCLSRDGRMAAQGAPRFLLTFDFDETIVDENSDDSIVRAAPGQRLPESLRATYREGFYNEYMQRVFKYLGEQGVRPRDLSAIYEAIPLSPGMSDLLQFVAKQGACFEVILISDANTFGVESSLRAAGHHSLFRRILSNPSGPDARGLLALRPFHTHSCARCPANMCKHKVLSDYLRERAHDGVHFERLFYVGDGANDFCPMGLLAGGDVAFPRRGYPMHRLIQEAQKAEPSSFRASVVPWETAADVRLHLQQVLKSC
RGS4 act – RGS4 potentiators or activators, primary screen, cell-based, HEK293 M3R inducible RGS4, calcium flux; carbachol calcium flux Fluo4; active compounds read low; B-score at 10 µM; hit rate 0.92% among 310,000; AID 463111, 2010;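 active means B-score of the integrated calcium signal more than 4 SD below the library mean, with starting fluorescence not abnormally high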;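 further: negative B-score means reduced calcium response which marks RGS4 activation or potentiation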
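Test system: HEK293 cells with stable M3R and inducible RGS4; also added: carbachol at ECmax as muscarinic agonist stimulus; schedule: dye loading 30 min 37 °C, buffer rest 30 min RT; technique: kinetic calcium fluorescence imaging with Fluo4-AM dye, 2 µM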
MrgX1 allo act – positive allosteric modulators of MrgX1, primary screen, HEK293 cells, Fluo-4 calcium flux. Mas-related G-protein coupled receptor member X1 (Homo sapiens), Q96LB2. FDSS; active compounds read high. hit rate 0.63% among 310,000. B-score at 10 µM;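 active means plate-corrected calcium response at least 3 library SD above typical, normal starting fluorescence, not activating the receptor alone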;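 further: compound read alongside a low EC10 to EC30 dose of BAM8-22 agonist; peak minus trough fluorescence over baseline measured at the second addition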
MrgX1 antag – antagonists of human MrgX1 receptor, primary screen, HEK293 cells, Fluo-4 calcium flux | BAM8-22 antagonism; active compounds read low | B-score at 10 µM | hit rate 1.3% among 310,000 | AID 588676, 2011;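 active means calcium-response B-score plate-corrected more than 3 library SD below zero, starting fluorescence within 5 deviations, no agonist response on first addition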;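 further: peak minus trough fluorescence over baseline after final BAM8-22 challenge near maximal dose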
RGS4 inh – RGS4 inhibitors, primary screen, cell-based, HEK293 M3R inducible RGS4, calcium flux | B-score at 10 µM | hit rate 0.45% among 310,000 | Fluo-4 calcium flux; active compounds read high; triggered by carbachol at its EC20 | AID 463165, 2010 | Regulator of G-protein signaling 4 (Homo sapiens), P49798;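 active means B-score, a plate-corrected calcium signal, over three deviations above library mean, with baseline fluorescence within five deviations of library mean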;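 further: RGS4 expression induced by doxycycline in cells with stable M3 receptor; B-score is computed from the integrated fluorescence ratio over baseline after carbachol; higher B-score means a larger calcium signal and so more RGS4 inhibition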
Target sequence (P49798 whole entry, looked up): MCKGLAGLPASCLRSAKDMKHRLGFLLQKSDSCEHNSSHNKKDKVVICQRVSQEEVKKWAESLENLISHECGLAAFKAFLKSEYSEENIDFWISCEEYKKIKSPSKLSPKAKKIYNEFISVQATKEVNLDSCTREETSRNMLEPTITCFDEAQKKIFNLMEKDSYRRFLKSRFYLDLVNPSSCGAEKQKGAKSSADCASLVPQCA
MrgX1 ag confirm – MrgX1 receptor agonists, duplicate retest, confirmation, HEK293 cells, Fluo-4 calcium flux; shares compounds with MrgX1 ag; Fluo-4 calcium fluorescence, FDSS; activation, % at 10 µM; hit rate 78% among 600;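 active means calcium signal rise, corrected for plate position, at least 3 library SD high, with starting brightness within 5 such deviations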
HEK293 Ca flux – nonspecific calcium signal in parental HEK293, confirmation, counter-screen for MrgX1 antagonist project, parental HEK293 cells, Fluo-4 calcium flux; shares compounds with MrgX1 antag; Fluo-4 calcium fluorescence, FDSS; fluorescence ratio F(max-min)/F0 at 10 µM; hit rate 2% among 4,000;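 active means duplicate-averaged calcium fluorescence ratio at least three times the standard deviation of buffer wells, a nonspecific response in parental cells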
HEK293 Ca counter – calcium response in parental HEK293 cells, primary screen, counter-screen for MrgX1 allosteric activator project, cell-based, Fluo-4 calcium flux, duplicate; shares compounds with MrgX1 antag; Fluo-4 fluorescence ratio; active compounds read high; fluorescence ratio F(max-min)/F0 at 10 µM; hit rate 0.4% among 4,000; AID 624114, 2012;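 active means calcium fluorescence ratio, averaged over duplicates, at least 3 SD of the buffer-well ratio, meaning a nonspecific response in receptor-free cells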;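 further: untransfected parental HEK293 lacking MrgX1 used as counterscreen for MrgX1 allosteric activators; fluorescence change taken during the second addition on a kinetic imager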
HEK293 Ca cntr2 – calcium response in parental HEK293 cells, primary screen, counter-screen for MrgX1 agonist project, cell-based, Fluo-4 calcium flux, duplicate, agonist mode; Fluo-4 calcium fluorescence (FDSS); active compounds read high; hit rate 8.7% among 4,000; shares compounds with MrgX1 antag; fluorescence ratio F(max-min)/F0 at 10 µM;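 active means calcium fluorescence ratio at least three times the spread of buffer wells, meaning a non-specific response in parental cells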
* marks the source's active call; other numbers are inactive results. Compounds with a hit are over-represented: about 4.5% of the library has one in this group of screens.

Cc1ccc(Nc2nnc(-c3ccncc3)s2)c(Br)c1 was read as MrgX1 ag 49.4*, PHOSPHO1 inh -7.1, RGS4 act inactive, MrgX1 allo act inactive, MrgX1 antag inactive, RGS4 inh inactive, MrgX1 ag confirm inactive, HEK293 Ca flux inactive, HEK293 Ca counter inactive and HEK293 Ca cntr2 inactive.
N#Cc1cc(N)ccc1Sc1ccccc1 was read as MrgX1 ag inactive, PHOSPHO1 inh 44.4, RGS4 act inactive, MrgX1 allo act inactive, MrgX1 antag inactive and RGS4 inh inactive.
For NC(=O)N1c2ccccc2CC(=O)c2ccccc21 the results were MrgX1 ag 46.9*, PHOSPHO1 inh 13.5, RGS4 act inactive, MrgX1 allo act inactive, MrgX1 antag inactive, RGS4 inh inactive, MrgX1 ag confirm 250.5%*, HEK293 Ca flux inactive, HEK293 Ca counter inactive and HEK293 Ca cntr2 52.3*.
`COc1cc(/C=C2\SC(=S)N(NS(=O)(=O)c3ccc(C)cc3)C2=O)ccc1O` gave MrgX1 ag 116*, PHOSPHO1 inh 16.6, RGS4 act -7.73*, MrgX1 allo act inactive, MrgX1 antag inactive, RGS4 inh inactive, MrgX1 ag confirm 554.7%*, HEK293 Ca flux 0.384*, HEK293 Ca counter inactive and HEK293 Ca cntr2 149*.
For Cc1ccc(C(=O)Nc2nc3ccc(S(C)(=O)=O)cc3s2)o1 the results were MrgX1 ag inactive, PHOSPHO1 inh 3.4, RGS4 act inactive, MrgX1 allo act inactive, MrgX1 antag inactive and RGS4 inh inactive.
Cn1c(-c2ccccc2)c(CCO)c2ccccc21 was read as MrgX1 ag 43.2*, PHOSPHO1 inh -4.4, RGS4 act inactive, MrgX1 allo act inactive, MrgX1 antag inactive, RGS4 inh inactive, MrgX1 ag confirm 183.8%*, HEK293 Ca flux inactive, HEK293 Ca counter inactive and HEK293 Ca cntr2 inactive.
O=C1CCC[C@@H]2[C@H]3CCC[N+]4([O-])CCC[C@@H](CN12)[C@@H]34 (stereo partly drawn) was read as MrgX1 ag inactive, RGS4 act inactive, MrgX1 allo act inactive, MrgX1 antag inactive and RGS4 inh inactive.
For CCn1c(=O)c(C(=O)CN2CCN(S(=O)(=O)c3ccccc3)CC2)c(N)n(Cc2ccccc2)c1=O the results were MrgX1 ag 27.4*, PHOSPHO1 inh 47.7, RGS4 act inactive, MrgX1 allo act inactive, MrgX1 antag inactive, RGS4 inh inactive, MrgX1 ag confirm 187.8%*, HEK293 Ca flux inactive, HEK293 Ca counter inactive and HEK293 Ca cntr2 inactive.
`Cc1cc(N2CCOCC2)nc(NCc2ccccc2)n1` gave MrgX1 ag 66.3*, PHOSPHO1 inh -9.4, RGS4 act inactive, MrgX1 allo act inactive, MrgX1 antag inactive, RGS4 inh inactive, MrgX1 ag confirm 293.9%*, HEK293 Ca flux inactive, HEK293 Ca counter inactive and HEK293 Ca cntr2 inactive.
